# Results gathered from unrelated publications.
# Each line is one published result; the experiments were not run side by side.
# Cell line: PC-3
# Observed: cell growth or viability
Structure (SMILES),technique,time,IC50 [µM]
S=P1(C2CCCCC2)CCCCC1,MTT,72 h,> 100
COc1cc(C(=O)c2nc(-c3cccc4[nH]ccc34)c(Br)[nH]2)cc(OC)c1OC,MTS,72 h,> 1
O=C1CCP(=[Se])(c2ccccc2)CC1,MTT,72 h,> 100
O=[N+]([O-])c1ccc(NCCCCN=C=S)c2nonc12,MTT,24 h,3.3
COc1cc(C(=O)c2nc(-c3ccc4ccccc4c3)c[nH]2)cc(OC)c1OC,MTS,72 h,0.388
C[S+]([O-])CCCCN=C=S (stereo not drawn),MTT,24 h,33.5
O=C1CCc2cc(-c3cccc(OC(=O)[C@H]4[C@H](c5ccccc5)[C@@H](C(=O)O)[C@H]4c4ccccc4)c3)ccc2N1,MTT,,13.1
N=c1c2c(-c3ccccc3)c(-c3ccccc3)n(Cc3ccccc3)c2ncn1[C@H]1CC[C@H](O)CC1,CCK-8,,10.8
CC[C@@]1(O)C(=O)OCc2c1cc1n(c2=O)Cc2cc3ccccc3nc2-1,SRB,48 h,0.15
COc1cc(C(=O)c2nc(-c3c[nH]c4cccc(C)c34)c[nH]2)cc(OC)c1OC,MTS,72 h,0.466
O=C1CCP(=S)(c2ccccc2)CC1,MTT,72 h,6
O=C(O)C1C(c2ccccc2)C(C(=O)Oc2cc(-c3ccc4c(c3)OCO4)ccc2-c2cncnc2)C1c1ccccc1 (stereo not drawn),MTT,,17.8
